Here are results for nine compounds from ChEMBL document CHEMBL1129031, “Cyclic nitrone free radical traps: isolation, identification, and synthesis of 3,3-dimethyl-3,4-dihydroisoquinolin-4-ol N-oxide, a metabolite with reduced side effects” (J Med Chem, 1996).

Data set [1] can be described thus: Compound was tested for brain permeability at 200 mg/kg i.p. after 30 min. The data set is classed as ADME, organism-based. Further details: dose 200 mg/kg, route intraperitoneal. The following applies: in vivo, ip, 0.5 h. In a few lines: (§1)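 Rats given a single ip dose of 200 mg/kg and killed at 30 or 60 min after dosing. Brains were removed, homogenized and extracted with CHCl₃/MeOH. Brain level is reported as µg/g wet weight.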

A short description of data set [2]: Compound was tested for brain permeability at 200 mg/kg i.p. after 60 min. The data set is classed as ADME, organism-based. Further details: dose 200 mg/kg, route intraperitoneal. As to conditions: in vivo, ip, 1 h. In a few lines:
as §1

The nature of data set [3]: Lipophilicity expressed as log K'w. The data set is classed as physicochemical. As to conditions: reversed-phase HPLC.
Data set [4] in a line: In vitro antioxidant activity was measured as IC50, inhibition concentration against neuronal peroxidation. The data set is classed as functional, Rattus norvegicus. In a few lines:
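Rat cerebellar granule cells (from 8-day pups, 8-10 days in vitro) in glucose-free Na⁺-free Locke's, pH 7.3. Nitrone was preincubated 30 min, then FeCl₂ added at 100 µM final for 45 min. TBARS measured in the medium, with no-iron background subtracted. IC50 is the concentration inhibiting 50% of iron-induced oxidation.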

In data set [5] the test system is Mus musculus. The data set is described as follows: (§2) The compound was tested for acute toxicity and activity is expressed as deaths/5 mice after iv (200 mg/kg) administration. The data set is classed as functional. In a few lines:
(§3)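 Acute toxicity screen in mice given the compound intravenously at 200 mg/kg body weight, five mice per group. Read-out is the survival rate, reported as the number of deaths among the five animals.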

In data set [6] the test system is Mus musculus. Put plainly: (§4) The compound was tested for acute toxicity and activity is expressed as deaths/5 mice after iv (400 mg/kg) administration. The data set is classed as functional. The essentials:
(§5)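 Acute toxicity screen in mice given the compound intravenously at 400 mg/kg body weight, five mice per group. Read-out is the survival rate, reported as the number of deaths among the five animals.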

Data set [7] in a line: In vitro antioxidant activity was measured as IC50, Inhibition concentration against Liposomal peroxidation. The data set is classed as functional, Glycine max. In a few lines:
(§6)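 Liposomes were made from soybean phosphatidylcholine. Oxidation was initiated and quantitated by the previously described method. Activity is expressed as IC50, the concentration inhibiting lipid peroxidation by 50%.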

Data set [8] deals with Rattus norvegicus. Put plainly: Compound was tested for rat brain permeability at 200 mg/kg i.p. after 30 min. The arrangement: dose 200 mg/kg, route intraperitoneal. The data set is classed as ADME, organism-based. As to conditions: in vivo, ip, 0.5 h. In a few lines:
as §1

Data set [9] concerns Rattus norvegicus. The data set is described as follows: Compound was tested for rat brain permeability at 200 mg/kg i.p. after 60 min. The data set is classed as ADME, organism-based. The arrangement: dose 200 mg/kg, route intraperitoneal. The following applies: in vivo, ip, 1 h. In a few lines: as §1
Data set [10] is described as follows: Maintenance of cell viability by the compound was tested in vitro against cerebellar granule cell cultures from 8-day-old-rats. The data set is classed as functional. The following applies: Rattus norvegicus. In a few lines:
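Cerebellar granule cultures from 8-day-old rats were used at 8-10 days in vitro. Cells got nitrone for 30 min, then 100 µM FeCl₂ for 45 min in Na⁺-free Locke's. MEM plus MTT was added for 4 h and the cells lysed in acidic 2-propanol. Read at A570-630, with cell death given relative to no-iron cells. Two separate experiments about 6 months apart.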

Data set [11] is described as follows: In vitro antioxidant activity was measured as IC50, Inhibitory concentration against Liposomal peroxidation. The data set is classed as functional, Glycine max. In a few lines:
as §6

Data set [12] relates to Mus musculus. Described as §2. The data set is classed as organism-based. The following applies: in vivo. In a few lines:
as §3

The test system of data set [13] is Mus musculus. The description is as §4. The data set is classed as organism-based. As to conditions: in vivo. The essentials: as §5

The structures appear in SMILES notation.

With `CC1(C)Cc2ccccc2C=[N+]1[O-]`, the Brain level was 109 µg/g in data set [1] and 77 µg/g in data set [2]. Also, the “Log k'w” value in data set [3] worked out at 1.9. For the same compound, the IC50 (as a rule, the midpoint of a concentration-inhibition curve) in data set [4] was found to be 307 µM; in data set [7], 1670 µM. Besides, the Toxicity was found to be 0 in [5] and 5 in [6].

As to `CC(C)(C)/[N+]([O-])=C/c1ccccc1`, the values for the Brain level in [8] and in data set [9] were 51 µg/g and 38 µg/g, respectively. Moreover, the IC50 worked out at 2580 µM in data set [4], 2600 µM in data set [10] and 14300 µM in data set [11]. For the same compound, the figures for the Toxicity in data set [5] and in data set [6] were 1 and 4, respectively.

For `CC(=O)OC1c2ccccc2C=[N+]([O-])C1(C)C` (centres undefined), the “Log k'w” value in [3] is given as 1.95. The figures for the 50% inhibitory concentration (IC50) in data set [4], in data set [10] and in data set [7] were 839 µM, 660 µM and 2090 µM, respectively. The Toxicity in data set [12] and in [13] was 0 throughout.

As for `[O-][N+]1=Cc2ccccc2C(O)C12CCCCC2` (centres undefined), in [3], the “Log k'w” value is 2.1. Besides, the figures for the IC50 in [4], in [10] and in [7] were 520 µM, 588 µM and 539 µM, respectively. Moreover, the Toxicity in [12] and in data set [13] was 0 in each case.

Regarding `[O-][N+]1=Cc2ccccc2C(O)C12CCCC2` (centres undefined), the “Log k'w” value in [3] is recorded as 1.67. In addition, the IC50 came to 771 µM in data set [4], 817 µM in data set [10] and 1040 µM in data set [7]. Moreover, the Toxicity in data set [12] and in data set [13] was 0 in each case.

As for `CC1(C)C(=O)c2ccccc2C=[N+]1[O-]`, the Brain level is 103 µg/g in data set [8] and 67 µg/g in [9]. For the same compound, the “Log k'w” value in [3] is recorded as 1.65. In addition, the IC50 in [4] is 830 µM; in [10] it was 882 µM; in [7], 940 µM. The values for the Toxicity in [12] and in data set [13] were 0 and 1, respectively.

`CC1(C)C(O)c2ccccc2C=[N+]1[O-]` (centres undefined): the Brain level in data set [1] was 142 µg/g; in data set [2] it was 127 µg/g. Further, the “Log k'w” value in data set [3] is 0.91. Moreover, the 50% inhibitory concentration (IC50) in data set [4] stood at 1900 µM; in data set [10], 1500 µM; in data set [7] it was 5500 µM. The Toxicity in data set [5] and in [6] was 0 throughout.

Consider `O=C1c2ccccc2C=[N+]([O-])C12CCCC2`, for which the “Log k'w” value in data set [3] is on record as 2.05. The IC50 came to 102 µM in data set [4] and 157 µM in [7]. The figures for the Toxicity in data set [12] and in data set [13] were 0 and 4, respectively.

On to `O=C1c2ccccc2C=[N+]([O-])C12CCCCC2`, for which the “Log k'w” value in data set [3] came out at 2.6. The IC50 turned out to be 37 µM in data set [4], 39 µM in data set [10] and 27 µM in data set [7]. Besides, the Toxicity in data set [12] is listed as 0; in [13], 5.
